Calls of active or inactive are those of the source. The calls are words filed in the database; no cut-off is given here.
What was measured:
C32 = test: Antiproliferative activity against human C32 cells assessed reduction in cell viability incubated for 4 days in presence of 4-(2-(1H-indazol-4-yl)-6-((4-(methylsulfonyl)piperazin-1-yl)methyl)thieno[3,2-d]pyrimidin-4-yl)morpholine by celltiter-glo assay; type: functional; conditions: time 4 day
Method in brief: (§1)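 4-day CellTiter-Glo viability read-out on melanoma lines, cells exposed to increasing concentrations of each inhibitor alone and in combination.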

SK-OV-3 = test: Antitumor activity against human SK-OV-3 cells harboring FBXW7 R505L and CDKN2A mutant xenografted in mouse assessed as tumor growth inhibition at 2.5 mg/kg, po; type: functional; conditions: read-out: TGI
Method in brief: (§2)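 Human tumor xenografts in mice were dosed orally at the indicated mg/kg. Tumor volume was measured with calipers as (L×W×W)/2. %TGI = 100 × [1 − (AUC treatment/d)/(AUC vehicle/d)], using the area under the fitted tumor-growth curve per day for each dose group relative to vehicle.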

888-mel [1] = test: Inhibition of ERK phosphorylation in human 888-mel cells incubated for 24 hrs in presence of 4-(2-(1H-indazol-4-yl)-6-((4-(methylsulfonyl)piperazin-1-yl)methyl)thieno[3,2-d]pyrimidin-4-yl)morpholine by immunoblotting analysis; type: cell-based
NCI-H2122 = test: Antitumor activity against human NCI-H2122 cells harboring KRAS […]/LKB1 P281/TP53Q61L/C176Fl/CDKN2A mutant xenografted in mouse assessed as tumor growth inhibition at 10 mg/kg, po; type: functional; conditions: read-out: TGI
Method in brief: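 NCI-H2122 (KRAS G12C) NSCLC xenografts in mice were dosed orally once daily for 21 consecutive days. Tumor volume was measured with calipers as (L×W×W)/2, and body weight was tracked. %TGI was derived from the area under the fitted growth curve per day versus vehicle. Group means with SEM were reported.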

888-mel [2] = test: Antiproliferative activity against human 888-mel cells harboring BRAF V600E mutant assessed as reduction in cell viability incubated for 96 hrs in presence of 4-(2-(1H-indazol-4-yl)-6-((4-(methylsulfonyl)piperazin-1-yl)methyl)thieno[3,2-d]pyrimidin-4-yl)morpholine; type: functional, cell-based
A2058 [3] = test: Antiproliferative activity against human A2058 cells assessed reduction in cell viability incubated for 4 days in presence of 4-(2-(1H-indazol-4-yl)-6-((4-(methylsulfonyl)piperazin-1-yl)methyl)thieno[3,2-d]pyrimidin-4-yl)morpholine by celltiter-glo assay; type: functional; conditions: time 4 day; method in brief: as §1
DLD-1 [4] = test: Antitumor activity against human DLD-1 cells xenografted in mouse assessed as tumor growth inhibition at 3 mg/kg, po administered once a day for 21 days in presence of 4-(2-(1H-indazol-4-yl)-6-((4-(methylsulfonyl)piperazin-1-yl)methyl)thieno[3,2-d]pyrimidin-4-yl)morpholine; type: functional; conditions: DLD-1, 504 h, time 21 day, read-out: TGI
Method in brief: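 Human tumor xenografts in mice. Drugs given orally, as single agents or combined with the PI3K inhibitor. Schedules were daily (QD) or every third day (Q3D) over 21 days. Tumor volume was measured by caliper as (L×W×W)/2. %TGI = 100×[1 − AUC(treatment/d)/AUC(vehicle/d)] from fitted growth curves, with group means. Tumor lysates were immunoblotted for pS6.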

DLD-1 [5] = test: Antitumor activity against human DLD-1 cells harboring KRAS G13D/IDH1 G97D/SMO T640A/APC I1417 mutant xenografted in mouse assessed as tumor growth inhibition at 10 mg/kg, po; type: functional; conditions: read-out: TGI
Method in brief: (§3)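 Single-agent dose ranging in human tumor xenograft mice at 2.5, 5 or 10 mg/kg oral. Tumor volume was measured by caliper as (L×W×W)/2. %TGI = 100×[1 − AUC(treatment/d)/AUC(vehicle/d)] from the fitted growth curve per dose group, relative to vehicle.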

[6] = molecular target: RAC-beta serine/threonine-protein kinase (Homo sapiens, UniProt P31751); test: Inhibition of Akt2 (unknown origin)
[7] = molecular target: BDNF/NT-3 growth factors receptor (Homo sapiens, UniProt Q16620); test: Inhibition of TrkB (unknown origin)
[8] = molecular target: Tyrosine-protein kinase Lyn (Homo sapiens, UniProt P07948); test: Inhibition of Lyn (unknown origin)
[9] = molecular target: Epidermal growth factor receptor (Homo sapiens, UniProt P00533); test: Inhibition of EGFR (unknown origin)
A2058 [10] = test: Antitumor activity against human A2058 cells harboring BRAF V600E/PTEN deletion mutant xenografted in mouse assessed as suppression of ERK phosphorylation at 15 mg/kg, po administered every third day for 21 days and measured after 8 hrs post dose by western blot analysis; type: functional, organism-based; conditions: time 512.0 hrs
[11] = Antitumor activity against human A2058-X1 cells harboring BRAF V600E/PTEN L112Q/V175/TP53 V274F mutant xenografted in mouse assessed as tumor growth inhibition at 2.5 mg/kg, po; type: functional; conditions: A2058-X1, read-out: TGI; method in brief: as §3
[12] = molecular target: Mitogen-activated protein kinase kinase kinase 9 (Homo sapiens, UniProt P80192); test: Inhibition of MLK1 (unknown origin)
Aurora kinase A = Aurora kinase A (Homo sapiens, UniProt O14965); test: Inhibition of AuroraA (unknown origin)
Insulin receptor = Insulin receptor (Homo sapiens, UniProt P06213); test: Inhibition of insulin receptor (unknown origin)
A2058 [13] = test: Antitumor activity against human A2058 cells harboring BRAF V600E/PTEN L112Q/V175/TP53 V274F mutant xenografted in mouse assessed as tumor growth inhibition at 10 mg/kg, po; type: functional; conditions: read-out: TGI
Method in brief: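 Mice carrying human tumor xenografts dosed orally once daily for 21 consecutive days. Tumor volume measured by calipers as (L×W×W)/2. %TGI = 100×[1 − AUC(treatment/day)/AUC(vehicle/day)], using the area under the fitted growth curve relative to vehicle.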

[14] = Antitumor activity against human MOLM16 cells harboring FLT3 T227M mutant xenografted in mouse assessed as tumor growth inhibition at 5 mg/kg, po; type: functional, MOLM-16; conditions: read-out: TGI; method in brief: as §2
Calu-6 = test: Antitumor activity against human Calu-6 cells harboring KRAS Q61K and TP53 R196 mutant xenografted in mouse assessed as tumor growth inhibition at 5 mg/kg, po; type: functional; conditions: read-out: TGI; method in brief: as §3
DLD-1 [15] = test: Antitumor activity against human DLD-1 cells harboring KRAS G13D/IDH1 G97D/SMO T640A/APC I1417 mutant xenografted in mouse assessed as tumor growth inhibition at 5 mg/kg, po; type: functional; conditions: read-out: TGI; method in brief: as §3
[16] = molecular target: Phosphatidylinositol 4,5-bisphosphate 3-kinase catalytic subunit beta isoform (Homo sapiens, UniProt P42338); test: Inhibition of PI3Kbeta (unknown origin)
A2058 [17] = test: Antitumor activity against human A2058 cells harboring BRAF V600E/PTEN deletion mutant xenografted in mouse assessed as increase in Bims level at 15 mg/kg, po administered every third day for 21 days and measured after 8 hrs post dose in presence of 4-(2-(1H-indazol-4-yl)-6-((4-(methylsulfonyl)piperazin-1-yl)methyl)thieno[3,2-d]pyrimidin-4-yl)morpholine by Western blot analysis; type: functional, organism-based; conditions: time 512.0 hrs
[18] = molecular target: Dual specificity protein kinase CLK3 (Homo sapiens, UniProt P49761); test: Inhibition of CLK3 (unknown origin)
[19] = molecular target: Serine/threonine-protein kinase Sgk1 (Homo sapiens, UniProt O00141); test: Inhibition of SGK (unknown origin)
[20] = molecular target: ALK tyrosine kinase receptor (Homo sapiens, UniProt Q9UM73); test: Inhibition of ALK (unknown origin)
A2058 [21] = test: Antitumor activity against human A2058 cells harboring BRAF V600E/PTEN deletion mutant xenografted in mouse assessed as suppression of S6 phosphorylation at 15 mg/kg, po administered every third day for 21 days and measured after 72 hrs post dose by Western blot analysis; type: functional, organism-based; conditions: time 576.0 hrs

Sequence of Phosphatidylinositol 4,5-bisphosphate 3-kinase catalytic subunit beta isoform (P42338 whole entry, canonical isoform): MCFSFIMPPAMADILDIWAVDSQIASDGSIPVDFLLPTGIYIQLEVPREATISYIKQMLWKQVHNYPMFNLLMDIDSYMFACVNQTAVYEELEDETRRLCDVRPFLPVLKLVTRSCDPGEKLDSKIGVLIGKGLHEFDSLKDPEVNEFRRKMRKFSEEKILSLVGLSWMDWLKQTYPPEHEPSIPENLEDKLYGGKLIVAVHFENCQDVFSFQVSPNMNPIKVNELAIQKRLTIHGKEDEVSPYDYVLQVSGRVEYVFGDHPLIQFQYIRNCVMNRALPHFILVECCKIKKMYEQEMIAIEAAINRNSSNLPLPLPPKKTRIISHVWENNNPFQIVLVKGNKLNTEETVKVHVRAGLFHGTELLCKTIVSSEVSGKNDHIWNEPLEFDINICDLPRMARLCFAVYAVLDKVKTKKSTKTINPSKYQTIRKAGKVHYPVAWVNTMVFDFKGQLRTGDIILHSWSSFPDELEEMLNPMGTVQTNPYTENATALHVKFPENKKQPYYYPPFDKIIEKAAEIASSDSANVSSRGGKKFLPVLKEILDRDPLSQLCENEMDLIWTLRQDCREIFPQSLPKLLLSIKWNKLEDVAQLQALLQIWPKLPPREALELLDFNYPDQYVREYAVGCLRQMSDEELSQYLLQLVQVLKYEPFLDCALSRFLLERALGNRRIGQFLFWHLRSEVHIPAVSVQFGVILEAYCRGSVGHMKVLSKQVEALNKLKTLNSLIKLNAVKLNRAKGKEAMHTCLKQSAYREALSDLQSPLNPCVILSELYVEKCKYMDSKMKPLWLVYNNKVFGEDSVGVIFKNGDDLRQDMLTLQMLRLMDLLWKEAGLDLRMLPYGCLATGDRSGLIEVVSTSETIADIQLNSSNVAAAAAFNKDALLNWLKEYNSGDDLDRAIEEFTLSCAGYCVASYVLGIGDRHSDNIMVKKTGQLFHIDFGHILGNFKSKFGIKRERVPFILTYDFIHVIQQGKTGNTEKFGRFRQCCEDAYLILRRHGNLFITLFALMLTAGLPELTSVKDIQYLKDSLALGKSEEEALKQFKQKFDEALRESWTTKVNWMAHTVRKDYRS
Sequence of Aurora kinase A (O14965 whole entry): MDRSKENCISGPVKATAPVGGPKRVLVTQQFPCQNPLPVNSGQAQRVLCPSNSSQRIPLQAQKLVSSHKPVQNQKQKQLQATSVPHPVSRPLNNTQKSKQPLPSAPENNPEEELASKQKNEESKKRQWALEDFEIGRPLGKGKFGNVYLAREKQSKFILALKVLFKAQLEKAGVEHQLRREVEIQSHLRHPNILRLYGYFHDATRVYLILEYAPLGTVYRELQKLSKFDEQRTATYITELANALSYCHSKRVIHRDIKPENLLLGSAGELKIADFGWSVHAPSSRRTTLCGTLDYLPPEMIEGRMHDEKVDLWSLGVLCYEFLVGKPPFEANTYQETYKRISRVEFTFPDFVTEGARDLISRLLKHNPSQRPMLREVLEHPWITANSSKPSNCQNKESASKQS
Sequence of ALK tyrosine kinase receptor (Q9UM73 whole entry): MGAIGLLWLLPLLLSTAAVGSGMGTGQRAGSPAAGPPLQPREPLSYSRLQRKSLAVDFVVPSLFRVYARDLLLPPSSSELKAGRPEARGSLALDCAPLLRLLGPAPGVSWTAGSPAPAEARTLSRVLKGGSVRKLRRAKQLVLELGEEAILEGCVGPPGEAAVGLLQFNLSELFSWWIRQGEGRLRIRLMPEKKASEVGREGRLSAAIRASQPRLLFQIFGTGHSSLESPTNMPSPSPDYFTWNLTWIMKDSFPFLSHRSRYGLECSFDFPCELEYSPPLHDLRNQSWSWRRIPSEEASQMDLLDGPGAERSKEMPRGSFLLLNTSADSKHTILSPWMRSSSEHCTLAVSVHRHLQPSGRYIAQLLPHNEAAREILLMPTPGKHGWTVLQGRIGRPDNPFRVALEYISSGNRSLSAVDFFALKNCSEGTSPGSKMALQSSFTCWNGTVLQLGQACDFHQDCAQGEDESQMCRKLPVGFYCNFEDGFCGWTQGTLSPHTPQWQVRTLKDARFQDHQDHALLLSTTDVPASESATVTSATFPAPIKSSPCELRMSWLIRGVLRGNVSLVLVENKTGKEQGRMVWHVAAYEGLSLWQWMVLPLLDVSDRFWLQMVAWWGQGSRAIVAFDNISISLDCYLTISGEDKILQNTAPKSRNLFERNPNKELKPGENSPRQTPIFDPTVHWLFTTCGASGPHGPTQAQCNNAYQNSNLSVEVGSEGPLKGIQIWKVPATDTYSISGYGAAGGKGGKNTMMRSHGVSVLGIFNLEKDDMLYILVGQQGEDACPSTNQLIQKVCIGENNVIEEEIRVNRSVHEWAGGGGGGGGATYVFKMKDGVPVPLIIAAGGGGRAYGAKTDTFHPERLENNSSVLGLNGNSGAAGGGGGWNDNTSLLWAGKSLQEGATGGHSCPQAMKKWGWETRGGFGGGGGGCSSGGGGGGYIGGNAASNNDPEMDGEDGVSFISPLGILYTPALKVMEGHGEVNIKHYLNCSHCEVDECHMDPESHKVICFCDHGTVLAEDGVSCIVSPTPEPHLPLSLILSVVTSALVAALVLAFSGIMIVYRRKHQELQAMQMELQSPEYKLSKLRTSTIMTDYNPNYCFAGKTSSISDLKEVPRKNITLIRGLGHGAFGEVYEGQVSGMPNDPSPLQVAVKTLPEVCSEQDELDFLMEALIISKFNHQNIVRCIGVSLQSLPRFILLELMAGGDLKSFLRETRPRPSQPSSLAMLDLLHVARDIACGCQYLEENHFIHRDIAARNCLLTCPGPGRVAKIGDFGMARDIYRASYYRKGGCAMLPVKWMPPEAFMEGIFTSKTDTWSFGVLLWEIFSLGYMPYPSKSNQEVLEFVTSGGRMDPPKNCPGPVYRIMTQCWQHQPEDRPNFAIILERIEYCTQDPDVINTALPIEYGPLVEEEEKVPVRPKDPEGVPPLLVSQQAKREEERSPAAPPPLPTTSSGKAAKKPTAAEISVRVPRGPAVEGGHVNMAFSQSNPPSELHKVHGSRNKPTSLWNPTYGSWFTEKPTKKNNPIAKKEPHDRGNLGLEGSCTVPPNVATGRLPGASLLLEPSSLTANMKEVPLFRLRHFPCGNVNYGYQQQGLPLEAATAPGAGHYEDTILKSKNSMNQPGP
Sequence of BDNF/NT-3 growth factors receptor (Q16620 whole entry): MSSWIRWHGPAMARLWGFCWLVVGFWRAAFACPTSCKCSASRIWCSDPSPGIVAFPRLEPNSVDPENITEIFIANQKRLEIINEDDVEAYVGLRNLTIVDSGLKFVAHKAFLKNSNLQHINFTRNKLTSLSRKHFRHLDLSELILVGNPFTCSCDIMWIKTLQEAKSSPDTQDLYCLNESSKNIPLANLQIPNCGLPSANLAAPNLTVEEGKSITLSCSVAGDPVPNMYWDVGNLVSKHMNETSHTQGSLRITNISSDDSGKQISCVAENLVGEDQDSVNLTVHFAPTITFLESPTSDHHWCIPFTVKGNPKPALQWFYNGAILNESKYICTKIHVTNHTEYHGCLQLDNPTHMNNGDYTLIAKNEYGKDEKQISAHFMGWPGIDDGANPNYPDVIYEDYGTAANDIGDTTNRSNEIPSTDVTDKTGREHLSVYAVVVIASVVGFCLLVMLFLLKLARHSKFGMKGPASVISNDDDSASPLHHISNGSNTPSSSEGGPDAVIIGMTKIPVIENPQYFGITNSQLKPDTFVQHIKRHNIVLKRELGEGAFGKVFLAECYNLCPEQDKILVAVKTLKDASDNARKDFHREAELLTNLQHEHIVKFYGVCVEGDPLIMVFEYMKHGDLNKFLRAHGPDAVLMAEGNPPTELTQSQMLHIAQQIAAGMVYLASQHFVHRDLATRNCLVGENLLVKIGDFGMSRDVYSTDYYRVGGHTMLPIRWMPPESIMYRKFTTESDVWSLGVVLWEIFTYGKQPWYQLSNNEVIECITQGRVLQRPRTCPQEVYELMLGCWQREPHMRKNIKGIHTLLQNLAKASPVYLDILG
Sequence of RAC-beta serine/threonine-protein kinase (P31751 whole entry): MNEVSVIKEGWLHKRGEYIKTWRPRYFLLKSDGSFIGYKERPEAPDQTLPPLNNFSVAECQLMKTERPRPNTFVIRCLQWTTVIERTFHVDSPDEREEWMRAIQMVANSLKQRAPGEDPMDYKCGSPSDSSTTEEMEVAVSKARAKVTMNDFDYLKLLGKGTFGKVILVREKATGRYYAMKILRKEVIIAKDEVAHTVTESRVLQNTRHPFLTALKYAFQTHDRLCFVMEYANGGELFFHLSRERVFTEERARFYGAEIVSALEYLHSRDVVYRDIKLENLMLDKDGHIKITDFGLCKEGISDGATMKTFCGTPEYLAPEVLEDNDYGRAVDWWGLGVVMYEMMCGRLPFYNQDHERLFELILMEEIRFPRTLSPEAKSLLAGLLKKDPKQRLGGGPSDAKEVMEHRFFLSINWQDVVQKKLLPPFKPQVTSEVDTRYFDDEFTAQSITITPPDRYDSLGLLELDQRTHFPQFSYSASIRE
Sequence of Serine/threonine-protein kinase Sgk1 (O00141 whole entry): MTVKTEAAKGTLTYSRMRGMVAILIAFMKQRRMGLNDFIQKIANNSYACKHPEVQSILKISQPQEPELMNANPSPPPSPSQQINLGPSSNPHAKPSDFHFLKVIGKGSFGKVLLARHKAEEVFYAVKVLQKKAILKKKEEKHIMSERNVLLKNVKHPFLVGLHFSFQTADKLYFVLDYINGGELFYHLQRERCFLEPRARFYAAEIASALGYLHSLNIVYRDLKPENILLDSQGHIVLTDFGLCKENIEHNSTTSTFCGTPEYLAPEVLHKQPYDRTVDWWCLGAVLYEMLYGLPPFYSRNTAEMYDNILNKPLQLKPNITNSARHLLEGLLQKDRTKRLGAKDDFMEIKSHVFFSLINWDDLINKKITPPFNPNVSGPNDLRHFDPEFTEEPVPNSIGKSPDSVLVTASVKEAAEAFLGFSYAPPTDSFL

IC50 [6]: > 10 µM | IC50 [7]: > 10 µM | IC50 [8]: > 10 µM | IC50 [9]: > 10 µM | IC50 [12]: > 10 µM | IC50 (Aurora kinase A): > 10 µM | IC50 (Insulin receptor): > 10 µM | IC50 [16]: > 10 µM | IC50 [18]: > 10 µM | IC50 [19]: > 10 µM | IC50 [20]: > 10 µM
SMILES: O=C(c1ccc(F)c(F)c1Nc1ccc(I)cc1F)N1CC(O)([C@@H]2CCCCN2)C1 [COBIMETINIB]
Activity (C32): 60% | inhibition in vivo at 2.5 mg/kg (SK-OV-3): 36% | inhibition (888-mel [1]): Active | inhibition in vivo at 10 mg/kg (NCI-H2122): 80% | Activity (888-mel [2]): inactive | Activity (A2058 [3]): 60% | inhibition in vivo at 3 mg/kg (DLD-1 [4]): 88% | inhibition in vivo at 10 mg/kg (DLD-1 [5]): 49.5% | Activity (A2058 [10]): Active | inhibition in vivo at 2.5 mg/kg [11]: 36% | inhibition in vivo at 10 mg/kg (A2058 [13]): 47.3% | inhibition in vivo at 5 mg/kg [14]: 30% | inhibition in vivo at 5 mg/kg (Calu-6): 80% | inhibition in vivo at 5 mg/kg (DLD-1 [15]): 50.2% | Activity (A2058 [17]): Active | Activity (A2058 [21]): Active
